Results reported in ChEMBL document CHEMBL5252510, “A Novel Potent Oral Series of VEGFR2 Inhibitors Abrogate Tumor Growth by Inhibiting Angiogenesis” (J Med Chem, 2016).
Calls of active or inactive are those of the source. No cut-off for these calls is given here.

Experiments:
[1] = system: BaF3; experiment: Antiproliferative activity against mouse BaF3 cells expressing ERBB2 V659E mutant assessed as cell growth inhibition measured after 72 hrs by Alamar Blue assay; conditions: BaF3, 72 h
[2] = system: B16-BL6; experiment: Antitumor activity against mouse B16-BL6 cells implanted in C57BL/6jNpa mouse assessed as primary tumor growth inhibition by measuring T/C ratio at 100 mg/kg, po qd administered started on day 7 post implantation measured after 21 days; type: functional; conditions: time 7-21 day
Summary of the method: (§1)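 Female C57BL/6JNpa mice, 50000 B16/BL6 cells intradermally in both ear pinnae; primary tumor area (mm²) imaged days 7, 14, 21; randomized day 7 into groups of 5-6, oral dosing in PEG200 or PEG300 vehicle daily (or every 2 days) for 14 days; day 21 cervical lymph nodes weighed, metastasis lysates assayed for TIE-2 by ELISA; T/C ratios.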

[3] = system: BaF3; experiment: Antiproliferative activity against mouse BaF3 cells expressing PTC3-RET assessed as cell growth inhibition measured after 72 hrs by Alamar Blue assay; conditions: BaF3, 72 h
[4] = system: BaF3; experiment: Antiproliferative activity against mouse BaF3 cells expressing Trp-MET assessed as cell growth inhibition measured after 72 hrs by Alamar Blue assay; conditions: BaF3, 72 h
[5] = system: BaF3; experiment: Antiproliferative activity against mouse BaF3 cells expressing Bcr-ABL assessed as cell growth inhibition measured after 72 hrs by Alamar Blue assay; conditions: BaF3, 72 h
[6] = system: HUVEC; experiment: Antiproliferative activity against VEGF-stimulated HUVEC cells assessed as cell growth inhibition measured after 24 hrs by BrdUrd incorporation based spectrophotometric analysis; conditions: Homo sapiens
[7] = system: BaF3; experiment: Antiproliferative activity against mouse BaF3 cells expressing Tel-FGFR3 assessed as cell growth inhibition measured after 72 hrs by Alamar Blue assay; conditions: BaF3, 72 h
[8] = system: BaF3; experiment: Antiproliferative activity against mouse BaF3 cells expressing KIT D816V mutant assessed as cell growth inhibition measured after 72 hrs by Alamar Blue assay; conditions: BaF3, 72 h
[9] = Antitumor activity against rat BN472 cell implanted in Brown-Norway rat assessed as tumor growth inhibition by measuring T/C ratio at 100 mg/kg, po qd measured upto 14 days; type: functional; conditions: time <= 14 day
Summary of the method: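 Female Brown-Norway rats (160-180 g) given 3 mm³ BN472 tumor fragments in mammary fat pads; at about 200 mm², randomized into groups of 7-8 and dosed orally with compound or PEG300 vehicle over 14 days; tumor growth followed, T/C computed; significance by 2-way RM-ANOVA.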

[10] = system: BaF3; experiment: Antiproliferative activity against mouse BaF3 cells expressing FLT3-ITD assessed as cell growth inhibition measured after 72 hrs by Alamar Blue assay; conditions: BaF3, 72 h
[11] = target: Vascular endothelial growth factor receptor 2 (Mus musculus, UniProt P35918); experiment: Inhibition of mouse recombinant GST-fused VEGFR2 kinase domain expressed in baculovirus expression system using poly-Glu-Tyr (4:1) as substrate measured after 10 mins in presence of gamma-[33P]-ATP by scintillation counting analysis
Chain of Vascular endothelial growth factor receptor 2 (P35918 whole entry, the tested form may be a part): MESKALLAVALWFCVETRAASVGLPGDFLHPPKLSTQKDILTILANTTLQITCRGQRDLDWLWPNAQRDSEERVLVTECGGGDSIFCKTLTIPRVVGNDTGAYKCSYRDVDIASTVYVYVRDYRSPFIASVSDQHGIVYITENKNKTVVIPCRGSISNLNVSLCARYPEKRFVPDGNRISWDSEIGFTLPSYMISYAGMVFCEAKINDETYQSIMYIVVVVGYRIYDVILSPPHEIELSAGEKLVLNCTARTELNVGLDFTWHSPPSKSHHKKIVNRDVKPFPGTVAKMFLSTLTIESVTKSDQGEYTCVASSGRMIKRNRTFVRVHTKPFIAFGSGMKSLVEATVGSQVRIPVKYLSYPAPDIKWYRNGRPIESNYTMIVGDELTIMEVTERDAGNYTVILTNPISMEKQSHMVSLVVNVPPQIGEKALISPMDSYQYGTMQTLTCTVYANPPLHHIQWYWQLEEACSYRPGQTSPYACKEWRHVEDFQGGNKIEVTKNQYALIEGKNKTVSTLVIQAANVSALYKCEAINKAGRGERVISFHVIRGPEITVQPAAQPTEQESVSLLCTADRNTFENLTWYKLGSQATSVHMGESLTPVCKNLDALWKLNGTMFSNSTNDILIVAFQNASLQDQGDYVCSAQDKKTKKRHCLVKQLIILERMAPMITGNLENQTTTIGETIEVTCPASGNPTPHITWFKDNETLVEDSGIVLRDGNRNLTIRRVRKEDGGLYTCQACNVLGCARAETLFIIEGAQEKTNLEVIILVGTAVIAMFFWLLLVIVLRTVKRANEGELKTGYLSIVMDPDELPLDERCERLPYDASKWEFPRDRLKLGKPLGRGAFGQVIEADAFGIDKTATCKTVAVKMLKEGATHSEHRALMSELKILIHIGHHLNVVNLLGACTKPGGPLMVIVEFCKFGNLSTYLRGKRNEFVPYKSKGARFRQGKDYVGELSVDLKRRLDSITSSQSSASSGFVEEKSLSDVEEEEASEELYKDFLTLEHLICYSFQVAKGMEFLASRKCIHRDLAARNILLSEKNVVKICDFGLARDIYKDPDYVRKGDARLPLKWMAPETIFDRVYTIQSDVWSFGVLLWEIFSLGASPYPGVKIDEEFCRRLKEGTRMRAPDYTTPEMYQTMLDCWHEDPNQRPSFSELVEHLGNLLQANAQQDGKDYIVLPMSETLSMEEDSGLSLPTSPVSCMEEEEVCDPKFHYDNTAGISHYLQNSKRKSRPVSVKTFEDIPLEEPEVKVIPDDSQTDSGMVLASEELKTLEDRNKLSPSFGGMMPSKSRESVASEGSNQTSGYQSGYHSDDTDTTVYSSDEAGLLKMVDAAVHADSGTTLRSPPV
Summary of the method: (§2)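 GST-fused kinase domains were expressed in baculovirus and purified on glutathione-Sepharose. 10 min at ambient temperature, stopped with EDTA. Filter binding and scintillation counting. IC50 by linear regression of percent inhibition.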

[12] = system: HUVEC; experiment: Antiproliferative activity against bFGF-stimulated HUVEC cells assessed as cell growth inhibition measured after 24 hrs by BrdUrd incorporation based spectrophotometric analysis; conditions: Homo sapiens
[13] = system: BaF3; experiment: Antiproliferative activity against mouse BaF3 cells expressing NPM-ALK assessed as cell growth inhibition measured after 72 hrs by Alamar Blue assay; conditions: BaF3, 72 h
[14] = system: BaF3; experiment: Antiproliferative activity against mouse BaF3 cells expressing Tel-PDGFRbeta assessed as cell growth inhibition measured after 72 hrs by Alamar Blue assay; conditions: BaF3, 72 h
[15] = system: B16-BL6; experiment: Antitumor activity against mouse B16-BL6 cells implanted in C57BL/6jNpa mouse assessed as metastatic tumor growth inhibition by measuring T/C ratio at 100 mg/kg, po qd administered started on day 7 post implantation measured after 21 days relative to control; type: functional; conditions: time 7-21 day; summary of the method: as §1
[16] = system: BaF3; experiment: Antiproliferative activity against mouse BaF3 cells assessed as cell growth inhibition measured after 72 hrs by Alamar Blue assay; conditions: BaF3, 72 h
[17] = system: BaF3; experiment: Antiproliferative activity against mouse BaF3 cells expressing Tel-IGF-1R assessed as cell growth inhibition measured after 72 hrs by Alamar Blue assay; conditions: BaF3, 72 h
[18] = system: Mus musculus; experiment: Anti-angiogenesis activity in FVB mouse model assessed as inhibition of VEGF-induced tissue weight at 50 mg/kg, po qd treated for 4 to 6 hrs prior to chamber implantation and continuing for 4 days measured after 24 hrs post last dose; type: functional, organism-based; conditions: time 5.0 day
Summary of the method: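 Chamber model in female FVB mice: VEGF (2 μg/mL) agar/heparin chambers s.c. in flank, oral dosing once daily starting 4-6 h before implantation and continuing 4 days; vascularized tissue harvested and weighed 24 h after final dose; 6 mice per group.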

[19] = target: Cyclin-dependent kinase 1 (Homo sapiens) (UniProt P06493); experiment: Inhibition of human recombinant GST-fused CDK1 expressed in baculovirus expression system using poly-Glu-Tyr (4:1) as substrate measured after 10 mins in presence of gamma-[33P]-ATP by scintillation counting analysis; summary of the method: as §2
Chain of Cyclin-dependent kinase 1 (Homo sapiens) (P06493 whole entry, looked up, the tested form may be a part): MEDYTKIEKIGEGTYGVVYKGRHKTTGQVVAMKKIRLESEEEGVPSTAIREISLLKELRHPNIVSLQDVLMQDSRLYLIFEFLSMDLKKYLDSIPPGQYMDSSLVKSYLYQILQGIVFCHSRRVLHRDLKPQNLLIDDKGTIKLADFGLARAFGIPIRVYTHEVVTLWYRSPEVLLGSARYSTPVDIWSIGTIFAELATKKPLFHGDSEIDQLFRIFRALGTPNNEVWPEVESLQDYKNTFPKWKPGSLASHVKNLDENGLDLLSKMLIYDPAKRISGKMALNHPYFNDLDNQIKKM

[20] = target: Fibroblast growth factor receptor 3 (Homo sapiens) (UniProt P22607); experiment: Inhibition of human recombinant GST-fused FGFR3 expressed in baculovirus expression system using poly-Glu-Tyr (4:1) as substrate measured after 10 mins in presence of gamma-[33P]-ATP by scintillation counting analysis; summary of the method: as §2
Chain of Fibroblast growth factor receptor 3 (Homo sapiens) (P22607 23-806 limits assumed): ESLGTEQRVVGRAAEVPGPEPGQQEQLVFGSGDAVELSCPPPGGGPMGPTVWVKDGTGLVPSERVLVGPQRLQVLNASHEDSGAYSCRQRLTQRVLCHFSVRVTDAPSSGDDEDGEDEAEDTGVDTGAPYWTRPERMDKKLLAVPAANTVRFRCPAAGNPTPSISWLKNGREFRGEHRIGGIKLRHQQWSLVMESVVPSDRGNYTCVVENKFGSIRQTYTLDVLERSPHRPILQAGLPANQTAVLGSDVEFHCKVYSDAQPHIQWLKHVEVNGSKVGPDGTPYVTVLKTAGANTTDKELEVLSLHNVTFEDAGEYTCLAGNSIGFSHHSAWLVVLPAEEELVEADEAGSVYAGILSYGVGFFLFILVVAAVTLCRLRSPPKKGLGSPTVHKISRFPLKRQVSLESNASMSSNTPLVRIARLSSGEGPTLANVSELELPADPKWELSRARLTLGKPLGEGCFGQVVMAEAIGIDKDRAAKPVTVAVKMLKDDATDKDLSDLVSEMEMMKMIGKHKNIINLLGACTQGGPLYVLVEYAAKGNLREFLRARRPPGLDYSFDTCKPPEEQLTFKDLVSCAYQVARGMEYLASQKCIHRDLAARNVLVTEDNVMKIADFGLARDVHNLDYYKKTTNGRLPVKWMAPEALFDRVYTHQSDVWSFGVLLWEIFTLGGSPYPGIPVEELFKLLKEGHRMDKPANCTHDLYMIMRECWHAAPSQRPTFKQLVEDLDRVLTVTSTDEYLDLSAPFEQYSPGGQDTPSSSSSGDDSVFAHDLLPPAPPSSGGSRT

[21] = target: Hepatocyte growth factor receptor (Homo sapiens) (UniProt P08581); experiment: Inhibition of human recombinant GST-fused c-MET expressed in baculovirus expression system using poly-Glu-Tyr (4:1) as substrate measured after 10 mins in presence of gamma-[33P]-ATP by scintillation counting analysis; summary of the method: as §2
Chain of Hepatocyte growth factor receptor (Homo sapiens) (P08581 whole entry, the tested form may be a part): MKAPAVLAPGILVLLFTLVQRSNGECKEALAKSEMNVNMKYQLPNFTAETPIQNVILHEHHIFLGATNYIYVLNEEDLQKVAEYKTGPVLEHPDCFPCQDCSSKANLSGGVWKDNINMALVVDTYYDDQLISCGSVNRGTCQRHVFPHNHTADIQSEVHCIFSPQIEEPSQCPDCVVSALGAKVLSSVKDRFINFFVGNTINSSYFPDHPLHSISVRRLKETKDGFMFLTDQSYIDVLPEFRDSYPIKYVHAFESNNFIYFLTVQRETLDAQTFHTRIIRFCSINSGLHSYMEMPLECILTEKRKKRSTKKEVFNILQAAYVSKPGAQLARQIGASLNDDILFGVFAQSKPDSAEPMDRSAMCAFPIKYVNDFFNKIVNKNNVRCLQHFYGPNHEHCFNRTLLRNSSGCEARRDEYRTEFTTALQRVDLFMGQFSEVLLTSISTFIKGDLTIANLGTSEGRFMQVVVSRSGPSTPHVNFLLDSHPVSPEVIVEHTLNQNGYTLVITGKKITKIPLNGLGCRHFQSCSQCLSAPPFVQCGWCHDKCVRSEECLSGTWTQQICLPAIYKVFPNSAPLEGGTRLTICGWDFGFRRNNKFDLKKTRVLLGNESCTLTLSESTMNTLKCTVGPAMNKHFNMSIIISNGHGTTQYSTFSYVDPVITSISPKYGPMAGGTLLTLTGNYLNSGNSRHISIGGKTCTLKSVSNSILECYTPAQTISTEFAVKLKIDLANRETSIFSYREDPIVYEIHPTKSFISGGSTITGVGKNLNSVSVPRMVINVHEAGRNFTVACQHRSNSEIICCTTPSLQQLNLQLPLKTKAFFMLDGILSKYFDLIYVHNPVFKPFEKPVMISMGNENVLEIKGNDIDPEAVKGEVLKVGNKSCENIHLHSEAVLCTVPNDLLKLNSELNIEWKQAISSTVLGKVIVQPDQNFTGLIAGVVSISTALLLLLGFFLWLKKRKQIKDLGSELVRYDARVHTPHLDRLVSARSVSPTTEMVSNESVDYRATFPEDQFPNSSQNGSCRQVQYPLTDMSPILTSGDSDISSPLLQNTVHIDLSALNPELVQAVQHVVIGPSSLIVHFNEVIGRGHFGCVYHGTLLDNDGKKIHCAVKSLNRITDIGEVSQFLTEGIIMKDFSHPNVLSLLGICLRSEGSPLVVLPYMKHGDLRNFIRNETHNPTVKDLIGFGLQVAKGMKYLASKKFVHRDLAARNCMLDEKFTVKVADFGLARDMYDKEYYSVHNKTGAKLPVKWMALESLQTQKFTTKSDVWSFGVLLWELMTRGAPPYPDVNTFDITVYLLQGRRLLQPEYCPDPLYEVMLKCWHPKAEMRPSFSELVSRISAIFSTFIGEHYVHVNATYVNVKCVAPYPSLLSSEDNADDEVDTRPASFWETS

SMILES	IC50 [1] [nM]	IC50 [3] [nM]	IC50 [4] [nM]	IC50 [5] [nM]	IC50 [6] [nM]	IC50 [7] [nM]	IC50 [8] [nM]	IC50 [10] [nM]	IC50 [12] [nM]	IC50 [13] [nM]	IC50 [14] [nM]	IC50 [16] [nM]	IC50 [17] [nM]	also measured
O=C(Nc1cccc(C(F)(F)F)c1)c1ccccc1NCc1ccncc1	5600	2900	> 5500	> 5500	1	> 5500	> 5500	> 5500	> 3000	> 5500	19	> 10000	8400	T/C [2]: 0.35; T/C [9]: 0.37; IC50 [11]: 55 nM; T/C [15]: 0.17
Cc1[nH]c(/C=C2\C(=O)Nc3ccccc32)c(C)c1CCC(=O)O														Activity [18]: Active
CCN(CC)CCNC(=O)c1c(C)[nH]c(/C=C2\C(=O)Nc3ccc(F)cc32)c1C [SUNITINIB]	3850	297	5120	7180	7	1560	1470	35	> 3000	1150	2.3	> 10000	1290	inhibition [19]: Active; inhibition [20]: Active; inhibition [21]: Active
